Screening results deposited in PubChem BioAssay by several laboratories.
Hits are enriched below; roughly 4.9% of the tested compounds scored in any of these assays.
STAT3 act – increases IL-6 driven STAT3 reporter signal. U3A cells, IL-6 STAT3-luciferase reporter, luminescence; 100% = signal with IL-6 EC80 alone. activation (% of control), % at 5.6 µM. hit rate 0.91% among 190,000. AID 871;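 active = activation above the screen-wide mean of compound activation plus 3 SD, cut at about 130% in these data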;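 note: 0% = background luminescence of wells with medium and substrate only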
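System – human U3A cells carrying STAT3-luciferase construct · Probe or stimulus – Interleukin-6, 33 ng/mL · Schedule – compound 1 h, then IL-6 6 h at 37 °C · Signal – luminescence from STAT3-driven luciferase reporter · Evaluation – percent of IL-6-only median luminescence · Benchmarks – IL-6-only high control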
FLuc act counter – affects firefly luciferase, flagging false hits in luciferase stimulation screens | P08659 | ATPlite luciferase biochemical, luminescence, 10 min; 0 = ATP-free wells, 1 = DMSO control | activation factor at 10 µM | 200,000 tested, under 10 active;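 active = luciferase activation factor, scaled between plate controls, of at least 2 with compound at 10 µM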
Target sequence (P08659 whole entry, looked up): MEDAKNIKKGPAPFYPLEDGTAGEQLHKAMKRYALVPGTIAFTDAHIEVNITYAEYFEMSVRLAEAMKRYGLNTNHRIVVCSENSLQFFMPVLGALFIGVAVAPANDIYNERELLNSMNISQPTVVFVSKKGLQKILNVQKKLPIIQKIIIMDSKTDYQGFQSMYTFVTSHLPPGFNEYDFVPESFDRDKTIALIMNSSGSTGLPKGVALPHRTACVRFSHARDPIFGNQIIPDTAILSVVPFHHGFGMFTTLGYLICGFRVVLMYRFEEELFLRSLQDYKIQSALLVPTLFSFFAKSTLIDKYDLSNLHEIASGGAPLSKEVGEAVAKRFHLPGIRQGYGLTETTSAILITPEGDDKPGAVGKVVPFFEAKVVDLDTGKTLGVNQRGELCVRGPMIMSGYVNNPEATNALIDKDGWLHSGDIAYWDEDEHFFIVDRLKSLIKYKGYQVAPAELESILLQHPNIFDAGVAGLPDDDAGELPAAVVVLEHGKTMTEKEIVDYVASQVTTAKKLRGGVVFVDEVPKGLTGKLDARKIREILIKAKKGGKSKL
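assay system = Luciferase/luciferin detection reagent, cell-free biochemical luciferase assay | also added = ATP substrate | times = 10 min post-reagent at room temperature | measured by = luminescence from luciferase reaction | measure = luciferase activation, seen as luminescence increase over controls | benchmarks = low control with PBS replacing ATP, high control enzyme plus ATP without compound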
STAT3 inh – STAT3 signaling inhibition; U3A cells, IL-6 STAT3-luciferase reporter, luminescence; host cell line lacks STAT1; inhibition, % at 5.5 µM; hit rate 0.89% among 190,000; AID 862;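 active = inhibition above the mean inhibition across all screened compounds plus 3 SD, cut at about 44% in these data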;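 note: 0% = DMSO only wells and 100% = 100 µM nifuroxazide control wells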
FLuc inh counter – counter-screen for luciferase assay inhibitors: firefly luciferase inhibition; P08659; ATPLite firefly luciferase biochemical luminescence, 10 min; inhibition, % at 10 µM; hit rate 1.5% among 200,000;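 active = inhibition above about 50% when tested at 10 µM, limit read from the data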
STAT1 act – increases IFN-gamma driven STAT1 reporter signal; NIH 3T3 STAT1-luciferase reporter, luminescence; 100% = IFN-gamma alone, no compound; activation (% of control), % at 5.5 µM; hit rate 2.6% among 200,000; AID 932;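 active = activation above the screen-wide mean activation plus 3 SD, cut at about 130% in these data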;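 note: raw ratio to IFN-gamma control signal so 100% means no change and 0% no light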
STAT1 inh – STAT1 signaling inhibition. hit rate 0.35% among 200,000. inhibition, % at 5.5 µM. NIH 3T3 STAT1-luciferase reporter, IFN-gamma, luminescence;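 active = inhibition above a set limit, the mean inhibition across all tested compounds plus 3 SD, cut at about 34% in these data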;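 note: 0% = IFN-gamma with DMSO and 100% = IFN-gamma with 300 µM nifuroxazide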
* hit, by the source's call; . = no result shown.

SMILES	STAT3 act	FLuc act counter	STAT3 inh	FLuc inh counter	STAT1 act	STAT1 inh
Oc1[nH]c2ccccc2c1/C=N/c1nccs1	112	0.5	-10	49	126	-29
c1ccc(OCCSc2nnnn2C2CCCCC2)cc1	111	0.8	-2	18	133*	-36
COC(=O)CNc1c(-c2ccccn2)nc2ccc(Br)cn12	96	0.2	4	77*	150*	-54
O=C(N/N=C/c1ccc[nH]1)c1ccccc1O	94	0.4	11	62*	93	6
COc1ccc(C(=O)Nc2ccc3c(c2)nc2n3CCSC2)cc1	85	0.3	22	66*	125	-27
Cc1nc2c(ccc3nc(NC(=O)C4CC4)sc32)s1	157*	0.7	-67	28	156*	-61
Cc1cc(N)n2ncc(-c3ccc(Cl)cc3)c2n1	110	1	-7	-5	140*	-44
COc1cccc(-c2nc(-c3ccccn3)no2)c1	19	0.1	95*	93*	46	60*
O=S(=O)(NC1CCCCC1Oc1ccccc1)c1ccccc1 (stereo not drawn)	100	1.1	-5	-8	94	7
COc1ccccc1NS(=O)(=O)c1cccc(NC(=O)Cc2cccs2)c1	100	1	0	-5	96	5
CC(=O)N1CCc2cc(N=NC3=C(O)CC(C)(C)CC3=O)ccc21	101	0.8	5	17	132*	-36
CC(C)=NN/C(N)=N/C(=S)Nc1ccc(C)cc1	99	0.5	4	54*	108	-9
Cn1c(CNC(=O)c2ccccc2)nnc1SCC(=O)Nc1nccs1	98	0.9	13	7	108	-11
O=C(Nc1nccs1)c1cccc(S(=O)(=O)N2CCCCC2)c1	93	1.1	12	-7	102	1
CCOc1ccc(C(=O)Nc2cc(C)ccn2)cc1	24	0	93*	97*	30	75*
S=C(c1ccc(-c2ccc(Cl)cc2Cl)o1)N1CCCCC1	118	0.7	-15	33	144*	-48
CCOc1ccc(N2C(=O)c3ccccc3C2=O)cc1	94	1	4	0	117	-18
Cn1c(Cc2cccc3ccccc23)nnc1SCc1ccc([N+](=O)[O-])cc1	83	1.1	23	-6	93	8
CCOc1ccccc1CNCc1ccc(C(=O)O)cc1	100	1	9	-1	97	4
O=C(Nc1cccc(Br)c1)c1ccc(OC2CSC2)cc1	96	0.4	8	58*	128	-31
CC(=O)Nc1ccc(N2C(=O)c3ccc(C(=O)Nc4nnc(SCc5ccc(F)cc5)s4)cc3C2=O)cc1	94	1	12	-1	102	-5
O=C(Nc1cccc(F)c1)/C(=C\c1ccco1)NC(=O)c1cccs1	100	1.1	7	-9	100	0
CCC(=O)Nc1ccc2nc(C3CC3)n(Cc3ccccc3)c(=O)c2c1	114	1	-10	-1	115	-17
c1ccn2cc(CSc3nnc4ccccn34)nc2c1	114	1	-12	-3	147*	-51
Cc1cccc(NC(=O)c2ccc(COc3ccc4ccccc4c3)o2)n1	110	1.1	-7	-5	145*	-52
SMILES	STAT3 act	FLuc act counter	STAT3 inh	FLuc inh counter	STAT1 act	STAT1 inh
O=C(CCN=C1NS(=O)(=O)c2ccccc21)N1CCc2ccccc2C1	107	1	-6	-1	99	-1
O=c1oc2ccccc2cc1-c1nc2c(s1)CCc1ccccc1-2	134*	1	-39	1	104	-4
Oc1ccccc1C1Nc2cccc3cccc(c23)N1	106	0.4	2	64*	99	1
O=C(OCc1cc(=O)n2cc(Br)ccc2n1)C1COc2ccccc2O1 (stereo not drawn)	99	1.1	6	-10	104	-4
CCc1n[n+](CC(=O)c2ccccc2)c(N)s1	51	0.3	65*	70*	45	59*
COCCNC(=O)c1n[nH]c2ccccc12	105	1	0	-1	110	-11
COc1ccc(/C(C)=N/N2C(=O)c3ccccc3NC2c2ccc(O)c(OC)c2)cc1 (stereo not drawn)	.	0.7	.	27	112	-14
COc1ccc(N=Cc2nc(-c3ccccc3)oc2OC(=O)c2ccccc2)cc1	104	1	0	4	132*	-37
CN=c1scc(-c2ccccc2F)n1/N=C(\C)c1cccnc1	98	0.3	2	73*	132*	-34
Cn1c(N)c(-c2nc3cccnc3n2C)sc1=S	100	1	5	0	116	-21
Cc1ccc(N(CC(=O)N/N=C/c2cc(C)n(-c3ccccc3C)c2C)S(C)(=O)=O)cc1	112	1	-12	-1	99	1
Cc1ccsc1/C=N/Nc1ncc(Cl)cc1Cl	89	0.7	12	32	140*	-43
Cc1ccccc1-c1nnc(NC(=O)CSc2nc3ccccc3s2)s1	106	1.1	-7	-6	103	-3
CC(C)Cc1nnc(NC(=O)Nc2ccccc2)s1	102	1	0	4	147*	-53
Nc1[nH]c(N=NC(=O)c2ccc(F)cc2)c2ccccc12	86	0.4	16	55*	107	-8
O=C(Nc1cnc2ccccc2c1)c1cccc(-n2cnnn2)c1	138*	1	-34	0	135*	-38
O=C(c1cccc([N+](=O)[O-])c1)c1ccc2c(c1)C(=O)N(c1c[nH]c(=O)[nH]c1=O)C2=O	105	1.1	-5	-11	101	-2
Cc1ccc(C(=O)NCC(=O)OCC(=O)c2ccc3c(c2)NC(=O)CO3)cc1	108	1.1	-8	-5	109	-11
O=C(NNS(=O)(=O)c1ccc(F)c(Cl)c1)c1cccc(S(=O)(=O)N2CCOCC2)c1	98	1.1	5	-5	92	8
CCN(CC)C(=O)c1ccc(/C=C/c2c[nH]c3ccccc23)[n+](C)c1	117	1.1	-14	-5	103	-3
Cc1ccccc1Cn1ccc(NC(=O)c2cc3ncc(Br)cn3n2)n1	97	0.9	10	13	95	4
Cc1cccn2cc(-c3ccccc3)nc12	93	0.3	14	69*	138*	-41
CCCNc1sc(S(=O)(=O)CCC)nc1S(=O)(=O)c1ccc(C)cc1	102	1	3	-4	90	12
NC(=O)CSc1nc(C2CC2)nc2sc3c(c12)CCCC3	114	0.5	-13	52*	150*	-56
CCOC(=O)c1ccc(Nc2ncccc2[N+](=O)[O-])cc1	106	0.9	-1	14	135*	-39
